Experimental data gathered from unrelated publications.
FLT3 R834Q: Receptor-type tyrosine-protein kinase FLT3 (FLT3, Homo sapiens, UniProt P36888, R834Q)
FLT3 autoinhibited: Receptor-type tyrosine-protein kinase FLT3, autoinhibited (FLT3, Homo sapiens, UniProt P36888)
FLT3 D835H: Receptor-type tyrosine-protein kinase FLT3 (FLT3, Homo sapiens, UniProt P36888, D835H)
FLT3 K663Q: Receptor-type tyrosine-protein kinase FLT3 (FLT3, Homo sapiens, UniProt P36888, K663Q)
FLT3 N841I: Receptor-type tyrosine-protein kinase FLT3 (FLT3, Homo sapiens, UniProt P36888, N841I)
FLT3: Receptor-type tyrosine-protein kinase FLT3 (FLT3, Homo sapiens, UniProt P36888)
FLT3 D835Y: Receptor-type tyrosine-protein kinase FLT3 (FLT3, Homo sapiens, UniProt P36888, D835Y)
FLT3 ITD: Receptor-type tyrosine-protein kinase FLT3 (FLT3, Homo sapiens, UniProt P36888, ITD)

Structure (SMILES) | target | assay | conditions | remaining binding [%]
CN1CCN(c2ccc(Nc3nccc(-c4ccccc4)n3)cc2C(F)(F)F)CC1 | FLT3 R834Q | binding | 10 µM | 15
CC1CCCN1c1nccc(-c2cnn3ncccc23)n1 (stereo not shown) | FLT3 autoinhibited | binding | 1 µM | 100
Cc1noc([C@H]2C[C@@H](c3ccc(C(F)(F)F)cc3)CN(C(=O)N3CCS(=O)(=O)C3)C2)n1 | FLT3 D835H | cell-free assay, competition with immobilised ligand | 1 µM | 100
c1cncc(-c2cccc(Nc3nccc(NC4CCCCC4)n3)c2)c1 | FLT3 K663Q | binding, competition with immobilised ligand | 10 µM | 1.1
O=C(c1ccc(Nc2ncc(Cl)c(-c3cc4ccccc4s3)n2)cc1)N1CCC(N2CCCC2)CC1 | FLT3 autoinhibited | binding, competition with immobilised ligand | 1 µM | 27
O=C(Nc1c[nH]nc1C(=O)NC1CCNCC1)c1cc(F)cc(F)c1 | FLT3 N841I | binding, competition with immobilised ligand | 1 µM | 100
C[C@@H](c1ccc(-n2cnc3c(N)ncnc32)cc1)N1CCc2nn(C)c(Cc3ccccc3)c2C1=O | FLT3 | binding, competition with immobilised ligand | 0.1 µM | 100
N[C@@H]1CCN(c2nccc(-c3cnn4ncccc34)n2)C1 | FLT3 R834Q | binding | 1 µM | 100
O=C(NCC1CCOCC1)c1n[nH]cc1NC(=O)c1c(F)cccc1F | FLT3 R834Q | binding, competition with immobilised ligand | 1 µM | 77
CCS(=O)(=O)c1cc2cc(C[C@@](O)(CC(C)(C)c3ccc(F)cc3C(N)=O)C(F)(F)F)[nH]c2cn1 | FLT3 | cell-free assay, competition with immobilised ligand | 1 µM | 97
CCN1CCN(Cc2ccc(C(=O)Nc3ccc(C)c(Oc4ccc5c(c4)CC(=O)N5)c3)cc2C(F)(F)F)CC1 | FLT3 D835Y | binding, competition with immobilised ligand | 1 µM | 100
COc1ccnn2ncc(-c3ccnc(N(C)C)n3)c12 | FLT3 N841I | binding | 1 µM | 100
C=CC(=O)N1CCC(C(=O)NCC(=O)N2CCN(c3nc(-c4cnc(N)nc4C(F)F)nc(N4CCOCC4)n3)CC2)CC1 | FLT3 K663Q | binding, competition with immobilised ligand | 1 µM | 100
CS(=O)(=O)c1cc(C2(NC(=O)c3cncc4c3cnn4-c3ccc(F)cc3)CC2)ccn1 | Receptor-type tyrosine-protein kinase FLT3 (FLT3, Homo sapiens, UniProt P36888, D835V) | cell-free assay, competition with immobilised ligand | 1 µM | 100
O=C(NCCCN1CCOCC1)c1ccc(Nc2ncc(Cl)c(-c3ccc(Cl)s3)n2)cc1 | FLT3 N841I | binding, competition with immobilised ligand | 1 µM | 0.6
COc1ncc2cc3ccccc3nc2c1C#N | FLT3 autoinhibited | cell-free assay, competition with immobilised ligand | 5 µM | 100
CN1CCN(c2ccc(Nc3nccc(-c4cccc([N+](=O)[O-])c4)n3)cc2C(F)(F)F)CC1 | FLT3 R834Q | binding | 10 µM | 3.7

Structure (SMILES) | target | assay | conditions | remaining binding [%]
O=C(c1ccc(Nc2nccc(-c3cc4ccccc4s3)n2)cc1)N1CCC(N2CCCC2)CC1 | FLT3 ITD | binding, competition with immobilised ligand | 1 µM | 46
COc1cnc(Nc2cccc(S(N)(=O)=O)c2)nc1N1CCN(c2ccccc2)CC1 | FLT3 R834Q | binding, competition with immobilised ligand | 1 µM | 54
C[C@@H]1CCN(c2nccc(-c3cnn4ncccc34)n2)C1 | FLT3 D835Y | binding | 1 µM | 100
COc1cnc(Nc2cccc(S(N)(=O)=O)c2)nc1N1CCN(c2ccccc2)C(=O)C1 | FLT3 autoinhibited | binding, competition with immobilised ligand | 1 µM | 100
CN(C)c1nccc(-c2cnc3ncccn23)n1 | FLT3 | binding | 1 µM | 100
O=C(NCCCN1CCOCC1)c1ccc(Nc2nccc(-c3cc4ccccc4s3)n2)cc1 | FLT3 D835Y | binding, competition with immobilised ligand | 1 µM | 18
CC1=C(C#N)C(c2ccc3c(c2)c(NC(=O)c2ccccc2C)nn3C)C(C#N)=C(C)N1 | FLT3 K663Q | cell-free assay, competition with immobilised ligand | 1 µM | 100
CN(C)c1nccc(-c2cnn3ncccc23)n1 | FLT3 D835H | binding | 1 µM | 100
Nc1ncc2c(n1)-c1c([nH]c3ccc(C#CC4CC4)cc13)CCCC2 | FLT3 N841I | binding, competition with immobilised ligand | 1 µM | 89
CO[C@H]1CC[C@H](CNc2ccc(S(=O)(=O)NC(=O)c3ccc(N4CCN(CC5=C(c6ccc(Cl)cc6)CC(C)(C)CC5)CC4)cc3Oc3cnc4[nH]ccc4c3)cc2[N+](=O)[O-])CC1 | FLT3 | cell-free assay, competition with immobilised ligand | 1 µM | 100
Cc1cnn2ncc(-c3ccnc(N(C)C)n3)c2c1 | FLT3 N841I | binding | 1 µM | 100
CCCCN(CCCC)C(=O)CN1C[C@@H](c2cc(OC)c3c(c2)OCO3)[C@H](C(=O)O)[C@H]1CC(C)(C)CCC | FLT3 D835Y | cell-free assay, competition with immobilised ligand | 1 µM | 75.2
CNC(=O)[C@@H]1CC[C@@H](n2c(-c3ccc4cnccc4c3)nc3ccc(C(=O)NCc4cccc(C(N)=O)c4)cc32)C1 | FLT3 R834Q | binding, competition with immobilised ligand | 1 µM | 100
CCC(=O)N[C@H]1CC[C@@H](C(=O)N(C)c2ccc(-c3nc4ccccc4o3)cc2)C1 | FLT3 K663Q | cell-free assay, competition with immobilised ligand | 1 µM | 88
O=C(c1ccc(Nc2ncc(Cl)c(-c3ccc(Cl)s3)n2)cc1)N1CCC(N2CCCC2)CC1 | FLT3 ITD | binding, competition with immobilised ligand | 1 µM | 0.35
CO[C@@H](C)c1c(Nc2ccc([C@H](N(C)C(=O)C3CCS(=O)(=O)CC3)C(F)(F)F)cc2)cnc2cc(Cl)nn12 | FLT3 K663Q | cell-free assay, competition with immobilised ligand | 1 µM | 100
Cc1cnc(Nc2ccc(C(=O)N3CCC(N4CCCC4)CC3)cc2)nc1-c1cc2ccccc2s1 | FLT3 ITD | binding, competition with immobilised ligand | 1 µM | 6.6
